PGE2 EP2 inh – inhibitors of human EP2 prostaglandin E2 receptor | 260,000 compounds, 0.52% hits | AID 1422 | inhibition, % at 25 µM | P43116 | C6 glioma cells expressing human EP2, cAMP TR-FRET; cells stimulated with saturating PGE2;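 active = percent inhibition above 40 after rounding to a whole number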;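 note: rat C6 glioma host cells with rolipram phosphodiesterase inhibitor present; the protocol text gives 20 µM as final concentration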
EP2 mod – modulators of human EP2 prostaglandin E2 receptor; P43116; EP2-expressing cells, cAMP HTRF FRET, PGE2 co-stimulation; induction, % at 25 µM; 260,000 compounds, 0.83% hits; AID 940;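 active = compounds whose cAMP rise, as percent of the full-agonist control response, exceeds 60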;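 note: rat C6 glioma line stably carrying human EP2 under a CMV promoter; the protocol text gives 20 µM as final concentration; 100% = response of wells given 1 µM PGE2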
NR2E3 ag-1 – agonists of human NR2E3 nuclear receptor; Q9Y5X4; inhibition of corepressor binding, % at 3.98 µM; AID 602229; 360,000 compounds, 0.35% hits; CHO-S Gal4-NCOR/VP16-NR2E3 two-hybrid, luciferase;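 active = inhibition above the mean of all tested compounds plus 3 SD, cut at about 70% in these data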;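 note: 0% = DMSO with NR2E3 transfected cells and 100% = cells lacking NR2E3 construct; higher means lower luciferase signal from less NR2E3 corepressor binding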
Target sequence (Q9Y5X4 whole entry, looked up, the tested form may be a part): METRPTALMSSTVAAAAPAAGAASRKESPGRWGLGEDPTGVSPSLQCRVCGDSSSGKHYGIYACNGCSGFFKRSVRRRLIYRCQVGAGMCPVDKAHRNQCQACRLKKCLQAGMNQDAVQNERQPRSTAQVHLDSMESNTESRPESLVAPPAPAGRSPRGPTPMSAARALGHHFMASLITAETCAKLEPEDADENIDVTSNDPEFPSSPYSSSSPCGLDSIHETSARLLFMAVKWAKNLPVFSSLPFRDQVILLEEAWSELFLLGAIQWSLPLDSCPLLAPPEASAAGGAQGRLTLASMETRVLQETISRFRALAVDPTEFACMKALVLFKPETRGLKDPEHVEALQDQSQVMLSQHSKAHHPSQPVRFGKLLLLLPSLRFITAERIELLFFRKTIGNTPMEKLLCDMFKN
Furin inhibitor – human furin inhibition; P09958; purified furin, fluorogenic substrate cleavage; inhibition, % at 20 µM or 30 µM; 220,000 compounds, 0.061% hits; AID 463115; in the data active = inhibition above about 25%
GASC-1 inh – human JMJD2C demethylase inhibition | 330,000 compounds, 0.069% hits | inhibition, % at 2.35 µM | Q9H3R0 | GST-JMJD2C(1-420) H3K9me3 demethylation, DELFIA europium;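 active = more than half of a compound's replicate wells show inhibition beyond 50%, single wells judged on their own value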;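 note: signal counts dimethyl H3K9 product captured on neutravidin plate; 0% = median of DMSO wells and 100% = 0.3 times that DMSO median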
NR2E3 ag-2 – agonists of human nuclear receptor NR2E3; inhibition of corepressor binding, % at 4.78 µM; Q9Y5X4; 320,000 compounds, 0.12% hits; GST-NR2E3/biotin-RetCOR TR-FRET, 1536-well;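 active = percent inhibition above the cutoff of mean plus 3 SD of all tested compounds, set per screening campaign, cut at about 20% in these data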;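 note: 0% = DMSO wells and 100% = biotin wells as full block of FRET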
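Format: 1536-well format; test system: GST-NR2E3 and biotin-RetCOR proteins; read-out basis: percent inhibition of TR-FRET ratio; timing: 5 h incubation at 4 °C; detection: time-resolved FRET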
NR2E3 ag conf – NR2E3 agonism confirmed in two-hybrid assay; CHO-S mammalian two-hybrid NR2E3-NCOR, luciferase luminescence; 2,300 compounds, 51% hits; inhibition, % at 3.98 µM; shares compounds with NR2E3 ag-1;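 active = average inhibition above a cutoff equal to the mean inhibition of all tested compounds plus one SD, cut at about 70% in these data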;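 note: 0% = DMSO in NR2E3 cells and 100% = DMSO in cells lacking NR2E3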
VP16 counter – counter-screen for NR2E3 agonists: GAL4-VP16 reporter inhibitors. shares compounds with NR2E3 ag-1. CHO-S GAL4-VP16 luciferase reporter, luminescence. inhibition, % at 3.98 µM. 2,300 compounds, 29% hits. AID 624379;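 active = mean inhibition above a cutoff equal to the average over all tested compounds plus one standard deviation, cut at about 70% in these data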;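 note: luciferase from a UAS reporter driven by GAL4-VP16 transactivation; 0% = DMSO with VP16-transfected cells and 100% = DMSO with cells lacking VP16; higher means less reporter light so more repression of VP16 activity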
Numbers without * were called inactive; / = no result shown. The list is not random: actives were taken first. Their share in the collection is about 1.3%.

SMILES	PGE2 EP2 inh	EP2 mod	NR2E3 ag-1	Furin inhibitor	GASC-1 inh	NR2E3 ag-2	NR2E3 ag conf	VP16 counter
O=C1N[C@H](Cc2ccccc2)COC(=O)[C@H](Cc2ccc(F)cc2)CC/C=C/C[C@H]1CC(=O)N(CCO)Cc1ccccc1	/	/	55.5	/	-1.5	/	68.7	-1.5
Cn1c(=O)c(C(=O)Nc2ccc(N)cc2)c(O)c2ccccc21	9.7	-5.2	/	/	/	/	/	/
COc1ccc(CCNC(=S)N2CCCC(c3nc4ccc(C)cc4[nH]3)C2)cc1OC (stereo unspecified)	14.3	-87.4	/	/	/	/	/	/
Cc1ccc(Nc2nc(N)c([N+](=O)[O-])c(N3CCOCC3)n2)cc1C	6.0	-9.9	47.6	-10.0	-6.4	-2.4	5.9	-17.8
CCOc1ccc(Nc2cc(C)nc(-n3nc(C)cc3C)n2)cc1	15.6	0.9	83.6*	-9.6	-7.6	-2.4	28.4	32.0
COc1ccccc1C(=O)Nc1nc(-c2ccc(S(=O)(=O)N3CCOCC3)cc2)cs1	5.3	-53.1	91.9*	6.7	-9.9	-2.0	89.3*	62.6
Cc1ccc(S(=O)(=O)N2[C@@H](c3ccc(Cl)c(Cl)c3)C(C(=O)O)=C[C@H]2C(C)(C)C)cc1	/	/	62.2	/	38.0	/	41.3	34.5
CCc1sc(C(=O)Nc2ccc(N3CCOCC3)cc2)cc1C	/	/	-26.1	/	5.6	/	/	/
COc1ccc(-n2c(COc3ccc(C)cc3)nnc2SCc2ccc(C#N)cc2)cc1	1.0	25.0	-2.3	-7.4	3.4	-2.1	/	/
CC(=O)NC1CC2CCCC(C1)N2C(=O)Nc1cc(C)cc(C)c1 (stereo unspecified)	11.6	0.6	/	/	/	/	/	/
c1ccc(CNc2nc(NCCc3ccncc3)c3sccc3n2)cc1	/	/	81.2*	/	/	/	51.7	55.1
O=C1C=CC(O)(c2cc(=O)c3c(O)cc(O)cc3o2)C=C1	9.8	6.9	47.5	-16.8	0.5	1.6	-53.9	-39.8
Cc1cccc(CSC(Nc2ccc(F)cc2)=C(C#N)C#N)c1	15.9	-2.6	96.5*	-12.0	3.2	-0.2	98.2*	93.2*
CC1=NOC(=O)/C1=C\c1ccc(-c2ccc(Cl)c(C(=O)O)c2)o1	7.0	13.4	7.9	10.2	10.7	/	/	/
Cc1cc(-c2cncnc2C2CCN(CC(=O)Nc3cc(C)on3)CC2)on1	/	19.0	/	/	/	/	/	/
CCOc1c(Br)cc(CNc2ccc3c(c2)OCCO3)cc1OC	16.2	-17.3	65.6	-5.4	10.2	1.6	17.6	-4.5
COc1ccc(-n2c(C)cc(C(=O)COC(=O)c3ccc(O)cc3O)c2C)cc1	/	/	59.4	/	/	0.3	88.8*	49.1
O=C(Nc1ccccc1N1CCCCC1)c1ncoc1-c1cccc(F)c1	3.9	42.7	-18.6	-12.0	-5.8	-1.8	/	/
Cc1c(C(=O)NCc2ccc(C(C)C)cc2)sc(=O)n1Cc1ccc(S(=O)(=O)N(C)C)cc1	/	/	73.8*	/	/	/	87.3*	80.4*
CN(C)c1ccc(/C=C/c2ccc3ccccc3[n+]2C)cc1	100.4*	-25.5	52.4	-1.4	-15.8	-28.0	86.7*	51.9
Oc1cccc2ccc(/C=C/c3ccccc3Br)nc12	/	/	-131.1	/	34.2	3.5	/	/
O=C(C1CC1)N1CCCC(c2ncncc2-c2ccncc2)C1 (stereo unspecified)	/	-4.1	/	/	/	/	/	/
CCCN(Cc1ccccc1)C(=S)Nc1ccc(C(C)=O)cc1	4.6	-2.4	-9.4	-21.6	-12.9	-2.5	/	/
CCCCc1ccc(S(=O)(=O)N/N=C(/C)c2ccncc2)cc1	/	/	86.2*	/	0.7	-1.0	50.5	66.7
CCN1C=CC(=C(C=C2C=CC(=O)C=C2)CS(=O)(=O)O)C=C1	13.7	-3.5	/	/	/	/	/	/
SMILES	PGE2 EP2 inh	EP2 mod	NR2E3 ag-1	Furin inhibitor	GASC-1 inh	NR2E3 ag-2	NR2E3 ag conf	VP16 counter
Cc1cc(C)nc(SCC(=O)Nc2sc3c(c2C#N)CCC(C)C3)n1 (stereo unspecified)	29.6	/	70.7*	-13.8	-0.2	-2.5	73.8*	77.3*
COc1ccc(CCNC(=O)c2cc3ccc(Cl)cc3nc2N)cc1	/	/	89.9*	/	/	/	90.1*	77.5*
CCn1nc(C)c(CN(CCCn2ccnc2)Cc2cccc(F)c2)c1C	2.4	10.6	/	/	/	/	/	/
COc1ccccc1NC(=O)C1=C(C)OC(N)=C(C#N)C1c1cc2ccc(C)cc2[nH]c1=O (stereo unspecified)	12.0	25.7	/	/	/	/	/	/
NNC(=O)c1cnn(Cc2ccccc2)c1N	-0.5	16.2	56.6	-12.1	-8.8	2.8	-16.5	0.8
CCOc1cc(/C=N/Nc2cc(C)nc(-n3nc(C)cc3C)n2)ccc1O	6.6	-32.4	90.5*	-24.3	20.6	0.2	2.8	-10.8
CCOC(=O)CSc1nnc2n(Cc3ccc(C)cc3)c3ccccc3n12	24.5	-3.8	/	/	/	/	/	/
Cc1cc(-c2cn3c4c(nnc3n2)CCCC4)ccc1NC(=O)C1CCCO1 (stereo unspecified)	/	-13.4	/	/	/	/	/	/
CCC(CC)c1nnc(NC(=O)Oc2ccccc2)s1	9.4	-0.3	9.8	-2.9	8.7	3.6	/	/
O=C(CN1CCC(n2nnc3cc(F)ccc32)CC1)Nc1ccccc1C(F)(F)F	5.0	5.5	/	/	/	/	/	/
CC(C)(C)NS(=O)(=O)c1ccc(S(=O)(=O)N2CCCCC2)cc1	24.2	-47.0	/	/	/	/	/	/
Cc1nnc(SCc2nc3ccccc3[nH]2)n1-c1ccccc1	-1.1	14.3	/	/	/	/	/	/
O=C(CNCC1CCCO1)Nc1ccc(N2CCCCCC2)cc1 (stereo unspecified)	7.6	-24.5	-3.0	-21.2	6.7	-8.2	/	/

Screening data (PubChem)
